APP transl inh: APP translation inhibition; 190,000 compounds, 0.82% hits; SH-SY5Y APP 5'UTR-luciferase reporter, luminescence; AID 1285; inhibition, % at 2 µM;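 active = inhibition above a set limit, derived from the sample mean plus 3 SD, cut at about 45% in these data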
Lmaj promast: inhibitors of Leishmania major promastigote growth. 200,000 compounds, 9% hits. inhibition, % at 10 µM. AID 1063. Leishmania major promastigotes, resazurin fluorescence viability; in the data active = inhibition above about 50%;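 also: promastigotes grown with compound for 44 hours at 28 °C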
bCat nuc transl: beta-catenin nuclear translocation modulation; HeLa beta-catenin nuclear translocation, immunofluorescence imaging; nuclear translocation activity, % at 5 µM; 190,000 compounds, 0.3% hits;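 active = nuclear translocation activity above 50% at 5 µM, with a well cell count of 50 or more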;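 also: per-cell ratio of nuclear to cytoplasmic median beta-catenin stain intensity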
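Test system: HeLa cells, endogenous beta-catenin; Compound: single 5 µM dose plus 0.02–20 µM confirmation series; Times: compound exposure 24 h at 37°C; Signal: fluorescence imaging of beta-catenin antibody stain plus DAPI; Read-out: % activation, nuclear-to-cytoplasmic median beta-catenin signal ratio per cell.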
MT stabilizer: microtubule stabilizers in HeLa cells; % tubulin-high responders, % at 10 µM; HeLa tubulin immunostaining HCS, 24 h; share of cells brighter than vehicle mean+2SD; AID 2205; 200,000 compounds, 0.83% hits;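 active = plate Z-score above 3 for both tubulin-high and condensed-nucleus cell shares, with cell loss under 80%, at 10 µM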;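 also: anti alpha tubulin signal scored within the nucleus-defined area of each cell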
BaF3 tox: parental Ba/F3 viability inhibition as JAK2V617F counter-screen. CellTiter-Glo ATP luminescence. 220,000 compounds, 1.1% hits. inhibition, % at 5.6 µM;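 active = inhibition above a per-campaign cutoff, the mean inhibition of all tested compounds plus 3 SD, cut at about 27% in these data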
Ba/F3 V617F tox: reduce viability of Ba/F3 cells dependent on JAK2V617F | 220,000 compounds, 1.1% hits | Ba/F3 EpoR-JAK2V617F viability, ATP luminescence | AID 1446 | inhibition, % at 5.6 µM;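 active = inhibition above the campaign mean plus 3 SD over all tested compounds, cut at about 24% in these data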;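 also: cytokine-independent growth of Ba/F3 cells driven by EpoR plus mutant JAK2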
Hits are given with their value; . = inactive; / = no result given. The list is not random: actives were taken first. Their share in the collection is about 9.6%.

SMILES | APP transl inh | Lmaj promast | bCat nuc transl | MT stabilizer | BaF3 tox | Ba/F3 V617F tox
CC(C)CC(=O)/C(=C\c1ccc(Cl)cc1Cl)n1cncn1 | . | 100 | . | . | . | .
Clc1cc(CSc2ccccc2)nc(-c2ccccc2)n1 | / | . | . | . | . | .
CCOc1ccc(C2CC(c3cccc(Cl)c3)n3nc(N)nc3N2)cc1 (centres undefined) | . | 67 | . | . | . | .
O=C(/C=C/c1cccc(O)c1)c1ccc(N2CCOCC2)cc1 | / | / | . | / | . | .
O=C(O)c1cccc(NC2=C(Cl)C(=O)c3ccccc3C2=O)c1 | . | 65.9 | . | . | . | .
CC(=O)NC(c1ccccc1)c1c(O)ccc2ccccc12 (centres undefined) | . | . | . | . | . | .
FC(F)(F)c1nc(Sc2ncccc2C(F)(F)F)n[nH]1 | / | / | . | / | . | .
C=CCOC(=O)c1[nH]c2c(c1C)C(=O)CC(c1ccco1)C2 (centres undefined) | 96 | . | 89 | . | 84 | 82
CC(C)n1c(O)c(N=NC(=O)C2COc3ccccc3O2)c2ccccc21 (centres undefined) | . | . | . | / | . | .
COc1ccc(S(=O)(=O)N(C(=O)c2ccco2)c2cc3sc(=O)oc3c3ccccc23)cc1 | . | 99 | . | . | . | .
O=C(Nc1cccc(Cl)c1)c1csc(-c2ccccc2)n1 | . | . | . | . | . | .
COc1ccc(C(=O)N2CCN(c3c(C)cccc3C)CC2)cc1OC | . | . | . | . | . | .
CCOc1ccc(/C=C/[N+](=O)[O-])c2ccccc12 | . | 100.4 | . | . | . | .
O=C(Nc1cccc(F)c1)N(Cc1ccc(Cl)cc1)CC(O)C(F)(F)F (centres undefined) | . | 101 | . | . | . | .
CCCn1c2c(c(=N)c3c1CCC3)CCCC2 | . | 99.8 | . | . | 65.2 | 64.9
COc1ccc(CCNC(=O)c2cc(=O)[nH]c3ccc(Br)cc23)cc1OC | . | . | . | . | . | .
Cc1cc(-c2csc(NC(=O)c3ccc(C#N)cc3)n2)c(C)n1Cc1ccco1 | . | 51 | . | . | . | .
NC(=O)c1c(NC(=O)Cn2cnc([N+](=O)[O-])n2)sc2c1CCCC2 | / | / | . | / | . | .
O=C1C(Cl)=C(Nc2ccccc2)C(=O)c2ccccc21 | 95.7 | . | . | . | . | .
CCOc1ccc(C2=Nn3c(nnc3-c3ccc(OC)cc3)SC2)cc1 | 95 | . | 106 | 40 | 57 | 73
O=C(N/N=C1\CCCc2ccccc21)c1ccc([N+](=O)[O-])cc1Cl | . | 93.6 | . | . | . | .
Cc1c(/C=N/Nc2ccc(F)cc2)c(O)n(C)c(=O)c1C#N | . | 60 | . | . | . | .
COc1ccc2c3c(c(=O)oc2c1OCC(=O)O)CCCC3 | . | 61 | . | . | . | .
O=C1C2C3C=CC(C3)C2C(=O)N1CC1CCCO1 (centres undefined) | . | . | / | . | . | .
COc1cccc(CN2CCN(C3CCN(c4cccc(C)c4C)CC3)CC2CCO)c1 (centres undefined) | . | 92 | . | . | . | .
SMILES | APP transl inh | Lmaj promast | bCat nuc transl | MT stabilizer | BaF3 tox | Ba/F3 V617F tox
CN(CC(=O)Nc1cccc(F)c1)CC(=O)Nc1cccc(S(N)(=O)=O)c1 | / | / | . | / | . | .
Cc1ccc(C(OCCN(C)C)c2cccc(C(F)(F)F)c2)cc1 (centres undefined) | . | . | . | . | . | .
O=C(Nc1ccon1)c1ccc(S(=O)(=O)N2CCOCC2)cc1 | . | . | . | . | . | .
Cn1c(SCC(=O)OC2CCCCC2)nnc1-c1ccco1 | . | . | . | . | . | .
COCCCNC(=O)/C(C#N)=C/c1ccc(F)cc1 | . | . | . | . | . | .
Cc1ccc(C(=O)OCC(=O)Nc2cc(S(=O)(=O)N3CCOCC3)ccc2C)cc1 | . | . | . | . | . | .
NC(=O)c1ccc[n+](Cc2ccccc2)c1 | . | . | . | . | . | .

Screens (PubChem BioAssay)
